MrgX1 PAM = positive allosteric modulators of MrgX1, primary screen, HEK293 cells, Fluo-4 calcium flux. 310,000 tested, 0.63% active. Mas-related G-protein coupled receptor member X1 (Homo sapiens), Q96LB2. AID 588675, 2011. FDSS; active compounds read high. B-score at 10 µM;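 active = plate-corrected calcium response at least 3 library SD above typical, normal starting fluorescence, not activating the receptor alone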;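 note: compound read alongside a low EC10 to EC30 dose of BAM8-22 agonist; peak minus trough fluorescence over baseline measured at the second addition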
Target sequence (Q96LB2 whole entry, looked up): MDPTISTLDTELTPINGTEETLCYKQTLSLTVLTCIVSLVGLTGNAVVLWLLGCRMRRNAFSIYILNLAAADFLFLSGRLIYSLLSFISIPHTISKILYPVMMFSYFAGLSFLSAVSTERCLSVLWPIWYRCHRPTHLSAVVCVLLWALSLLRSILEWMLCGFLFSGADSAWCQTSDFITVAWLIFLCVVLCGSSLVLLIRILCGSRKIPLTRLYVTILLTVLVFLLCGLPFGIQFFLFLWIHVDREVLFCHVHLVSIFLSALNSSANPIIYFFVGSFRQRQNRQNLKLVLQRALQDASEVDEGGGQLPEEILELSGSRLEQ
MrgX1 ag = agonists of human MrgX1 receptor, primary screen, HEK293 cells, Fluo-4 calcium flux. AID 588627, 2011. 310,000 tested, 0.44% active. Fluo-4 calcium fluorescence, agonist mode; active compounds read high. B-score at 10 µM. Mas-related G-protein coupled receptor member X1 (Homo sapiens), Q96LB2;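 active = calcium response B-score plate-corrected fluorescence ratio at least 3 library SD, with starting fluorescence B-score inside 5 SD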
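Material: MrgX1-expressing HEK293 cells; input: 15,000 cells per well; doses: test compound given as first of three sequential additions; schedule: overnight plating before 1 h dye loading; technique: Fluo-4 NW calcium-flux fluorescence, kinetic read; evaluation: baseline-normalised fluorescence change ratio, B-scored; control set: plate-wise positive and negative controls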
RGS4 pot = RGS4 potentiators or activators, primary screen, cell-based, HEK293 M3R inducible RGS4, calcium flux | carbachol calcium flux Fluo4; active compounds read low | 310,000 tested, 0.92% active | AID 463111, 2010 | B-score at 10 µM;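 active = B-score of the integrated calcium signal more than 4 SD below the library mean, with starting fluorescence not abnormally high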;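 note: negative B-score means reduced calcium response which marks RGS4 activation or potentiation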
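System: HEK293 FlpIn-TREx cells, stable M3R, doxycycline-inducible RGS4. Timing: overnight RGS4 induction, 30 min dye load 37 °C, 20 min compound RT. Also added: carbachol, ECmax concentration. Measured by: Fluo4 fluorescence kinetic imaging of calcium. Evaluation: integrated calcium ratio converted to B score.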
MrgX1 antag = antagonists of human MrgX1 receptor, primary screen, HEK293 cells, Fluo-4 calcium flux | BAM8-22 antagonism; active compounds read low | B-score at 10 µM | Mas-related G-protein coupled receptor member X1 (Homo sapiens), Q96LB2 | 310,000 tested, 1.3% active;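 active = calcium-response B-score plate-corrected more than 3 library SD below zero, starting fluorescence within 5 deviations, no agonist response on first addition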;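 note: peak minus trough fluorescence over baseline after final BAM8-22 challenge near maximal dose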
RGS4 block = RGS4 inhibitors, primary screen, cell-based, HEK293 M3R inducible RGS4, calcium flux | Fluo-4 calcium flux; active compounds read high; triggered by carbachol at its EC20 | B-score at 10 µM | 310,000 tested, 0.45% active | AID 463165, 2010 | Regulator of G-protein signaling 4 (Homo sapiens), P49798;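 active = B-score, a plate-corrected calcium signal, over three deviations above library mean, with baseline fluorescence within five deviations of library mean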;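 note: RGS4 expression induced by doxycycline in cells with stable M3 receptor; B-score is computed from the integrated fluorescence ratio over baseline after carbachol; higher B-score means a larger calcium signal and so more RGS4 inhibition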
Target sequence (P49798 whole entry, looked up): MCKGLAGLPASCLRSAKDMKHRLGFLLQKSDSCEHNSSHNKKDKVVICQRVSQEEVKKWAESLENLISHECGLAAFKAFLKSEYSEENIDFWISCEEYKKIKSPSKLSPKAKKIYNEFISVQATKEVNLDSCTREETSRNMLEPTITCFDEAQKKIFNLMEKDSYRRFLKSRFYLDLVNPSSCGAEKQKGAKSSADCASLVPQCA
An asterisk follows results filed as active; i = inactive; . = no result shown. Rows were chosen to be rich in hits. Some 3.5% of all compounds tested hit in one or more screens of this group.

SMILES | MrgX1 PAM | MrgX1 ag | RGS4 pot | MrgX1 antag | RGS4 block
CCc1ccc(S(=O)(=O)/N=C2/C=C(Sc3ncn[nH]3)C(=O)c3ccccc32)cc1 | 6.97* | i | . | i | .
COc1c(CC=C(C)C)cc(C2CC(=O)c3c(O)cc(O)cc3O2)c(CC=C(C)C)c1O (configuration not stated) | i | i | -7.63* | i | i
N/C(=N\OC(=O)c1ccc(=O)n(Cc2ccccc2)c1)c1ccccn1 | i | i | i | -5.13* | i
CC12COC3(C(=O)Nc4ccc([N+](=O)[O-])cc4)CC1CCC32C (configuration not stated) | 8.37* | i | i | i | i
CCOc1ccc2oc(C(=O)N3CC(C)OC(C)C3)c(C)c2c1 (configuration not stated) | i | i | i | i | i
C(#Cc1ccccc1)C[N+]1(CC#Cc2ccccc2)CCCCC1 | i | i | -8.62* | i | i
CCOC(=O)c1cccc(NC(=O)CSc2nncn2-c2ccccn2)c1 | i | i | i | i | i
CC(=O)NC(NC(=S)Nc1ccc(N=Nc2ccccc2C)cc1C)C(Cl)(Cl)Cl (configuration not stated) | i | i | i | -4.56* | i
O=C(Nc1ccccc1C(F)(F)F)N1CCN(C(c2ccccc2)c2ccccc2)CC1 | i | i | i | -7.15* | i
c1coc(-c2nnc3sc(Cc4cccs4)nn23)c1 | i | i | i | -7.15* | i
Cn1c(C(=O)N(Cc2ccccc2)Cc2cccs2)cc2sccc21 | i | i | -7.85* | i | i
Cc1ccc(C(=O)NCCc2nnc3ccc(N4CCCC4)nn23)cc1 | i | i | i | i | i
COCCNC(=O)CN(C(=O)c1ccc(N2CCCC2)nc1)c1ccc(Cl)cc1 | i | i | i | i | i
CCn1c2ccccc2c2cc(/C=N/n3cn[nH]c3=S)ccc21 | i | i | i | i | i
CN(C(=O)COc1ccccc1C(=O)NCCOc1ccccc1)c1ccccc1 | i | i | -9.15* | -5.71* | i
CCCCCCCN1CCN=C1N(C)C | i | i | . | i | .
CCC(=O)Nc1ccc(S(=O)(=O)N2CCOCC2)cc1 | i | i | i | i | i
N/C(Cn1cncn1)=N\NC(=O)c1ccc(Cl)cc1Cl | i | i | i | -4.52* | i
Clc1ccc(CSc2nnc(-c3sccc3-n3cccc3)o2)cc1 | i | i | i | -4.78* | i
O=C(N/N=C/c1ccccc1)c1[nH]c2ccc(Br)cc2c1-c1ccccc1 | i | i | i | i | i
C/C(=N\NC(=O)COc1ccc(C)cc1Br)c1cc([N+](=O)[O-])cs1 | i | i | i | i | i
CC(/C=N/NC(=O)CCn1nnc2ccccc21)=C\c1ccccc1 | i | i | i | -7.66* | i
CC(Oc1ccc(-c2nccc(-c3ccccn3)n2)cc1)C(=O)NN (configuration not stated) | i | i | i | i | i
CC1CCCN(C(=O)CCNC(=O)Cn2cnc3ccccc3c2=O)C1 (configuration not stated) | i | i | i | i | i
O=C(c1cc(-c2ccccc2)nc2ccccc12)N1CCOCC1 | i | i | i | i | i
SMILES | MrgX1 PAM | MrgX1 ag | RGS4 pot | MrgX1 antag | RGS4 block
CC(=O)C(=Nc1ccccc1Cl)NNc1ccc(Cl)cc1 | i | i | -10.6* | i | i
Cc1ccc(-c2nnn(CC(=O)N(c3cccc(F)c3)C(C(=O)NC3CCCC3)c3ccco3)n2)o1 (configuration not stated) | i | i | i | -6.58* | i
CC(=O)CSc1ncnc2sc3c(c12)CCC3 | i | i | i | i | i
O=C(/C(=C/c1ccccc1)n1cncn1)c1ccc(Cl)cc1Cl | i | 26.5* | i | i | i
O=C1/C(=C\c2cc(Br)cc(Br)c2O)SC(=S)N1Cc1ccccc1 | i | i | i | -6.12* | i
CN(Cc1ccccc1F)c1nc(-c2cccnc2)nc2ccccc12 | i | i | -13.8* | i | i
CCN(CC)c1ccc(/C=C(\C#N)c2ccccn2)cc1 | i | i | i | -9.07* | i
C=CCN1C(=O)/C(=C/c2ccc(OCC(=O)O)cc2)S/C1=N/c1nccs1 | i | i | i | i | i
COc1ccccc1C(=O)NNC(=S)NC(=O)c1ccco1 | i | 50.2* | i | i | i
Cc1cccc(-n2nc3c(c2NC(=O)C(C)C)CSC3)c1 | i | i | i | i | i
CCN(Cc1ccccc1)C(=O)Cn1cc(S(=O)(=O)NC)c(S(=O)(=O)NC)c1 | i | i | i | i | i
CCC(C)N1C(=O)/C(=C/c2c(NCCCOC(C)C)nc3c(C)cccn3c2=O)SC1=S (configuration not stated) | i | i | . | -11.1* | .
Cc1ccc(N2C(=S)SC3CS(=O)(=O)CC32)cc1 (configuration not stated) | i | i | i | -5.49* | i
COc1ccc(CN2C(=NC(=O)C3CC3)SC3CS(=O)(=O)CC32)cc1 (configuration not stated) | i | i | i | i | i
Cc1c(Cl)c([N+](=O)[O-])nn1Cc1ccc(C(=O)Nc2ccc(Cl)cn2)o1 | i | i | i | -6.9* | i
Cc1ccc(S(=O)(=O)CC(O)COc2ccc(C#N)cc2)cc1 (configuration not stated) | i | i | i | i | i
CCOC(=O)C(=Cc1ccc(Br)cc1)C(=O)OCC | i | i | i | i | i
CC(=O)NC(=S)NNC(=O)C(c1ccccc1)c1ccccc1 | 12.1* | i | i | i | i
O=C(N/N=C\c1c(O)ccc2ccccc12)c1ccc(O)cc1 | i | i | i | i | i
CCCCC(=O)Nc1ccc(C(=O)NNC(=S)NC(=O)c2ccccc2[N+](=O)[O-])cc1 | i | i | i | i | i

Assay outcomes from PubChem.
